According to ChEMBL document CHEMBL3616405 (J Med Chem, 2015):

Legend:
Albumin = Albumin (Homo sapiens, UniProt P02768); assay: Binding affinity to human serum albumin at 100 uM by analytical ultracentrifugation analysis relative to liraglutide; type: ADME; details: isolated protein
Outline: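 Sedimentation-velocity analytical ultracentrifugation of 100 μM analogue with 10 μM purified monomeric HSA in PBS, pH 7.4, at 20 °C and 40 000 rpm, read at 250 nm. Free fraction Φ = c_free/(c_tot − c_HSA). Three experiments were averaged, with SD.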

[1] = target: T1, Glucagon-like peptide 1 receptor (Homo sapiens, UniProt P43220); assay: Displacement of [125I]-GLP1 from human GLP1 receptor expressed in BHK cells after 2 hrs in presence of 2% human serum albumin; type: cell-based
T1 sequence (P43220 whole entry): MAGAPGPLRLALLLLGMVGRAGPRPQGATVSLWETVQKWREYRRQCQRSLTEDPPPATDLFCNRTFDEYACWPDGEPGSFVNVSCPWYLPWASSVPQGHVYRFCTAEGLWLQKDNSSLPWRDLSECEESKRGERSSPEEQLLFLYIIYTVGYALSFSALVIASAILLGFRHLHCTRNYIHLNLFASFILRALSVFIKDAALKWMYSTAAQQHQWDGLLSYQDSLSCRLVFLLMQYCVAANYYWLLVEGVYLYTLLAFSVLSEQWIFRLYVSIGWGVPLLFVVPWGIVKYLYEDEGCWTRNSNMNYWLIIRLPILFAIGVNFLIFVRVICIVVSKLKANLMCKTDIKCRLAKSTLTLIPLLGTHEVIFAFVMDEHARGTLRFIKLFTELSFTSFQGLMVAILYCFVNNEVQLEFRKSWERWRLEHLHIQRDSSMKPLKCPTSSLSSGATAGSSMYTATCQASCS

[2] = target: T1, Glucagon-like peptide 1 receptor; assay: Agonist activity at human GLP1 receptor expressed in BHK cells after 3 hrs by CRE firefly luciferase reporter gene assay in absence of human serum albumin; type: functional, cell-based
[3] = target: T1, Glucagon-like peptide 1 receptor; assay: Displacement of [125I]-GLP1 from human GLP1 receptor expressed in BHK cells after 2 hrs in absence of human serum albumin; type: cell-based
[4] = Bioavailability in Gottingen mini pig at 1 nmol/kg, sc; type: ADME, organism-based, Sus scrofa; details: Gottingen minipig, in vivo
Outline: (§1)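 Göttingen mini-pigs received a single i.v. or s.c. dose, sized to individual body weight. Twelve blood samples were taken up to 288 h into ice-cooled EDTA tubes, then centrifuged at 4 °C. Plasma was frozen until GLP-1 analogue was measured by ELISA or LC/MS. Cl, Vz, T1/2, Tmax, MRT and F came from noncompartmental analysis.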

[5] = Mean residence time in Gottingen mini pig at 1 nmol/kg, sc; type: ADME, organism-based, Sus scrofa; details: Gottingen minipig, in vivo; outline: as §1
[6] = Clearance in Gottingen mini pig at 0.5 nmol/kg, iv; type: ADME, organism-based, Sus scrofa; details: Gottingen minipig, in vivo; outline: as §1
[7] = Half life in Gottingen mini pig at 0.5 nmol/kg, iv; type: ADME, organism-based, Sus scrofa; details: Gottingen minipig, in vivo; outline: as §1
[8] = Apparent volume of distribution in Gottingen mini pig at 0.5 nmol/kg, iv; type: ADME, organism-based, Sus scrofa; details: Gottingen minipig, in vivo, read-out: Vz; outline: as §1
Homo sapiens = organism: Homo sapiens; assay: Half life in human; type: ADME, organism-based; details: in vivo
Sus scrofa [9] = assay: Half life in Gottingen mini pig at 2 nmol/kg, iv; type: ADME, organism-based; details: in vivo; outline: as §1
Sus scrofa [10] = assay: Mean residence time in Gottingen mini pig at 2 nmol/kg, sc; type: ADME, organism-based; details: in vivo; outline: as §1
Sus scrofa [11] = assay: Bioavailability in Gottingen mini pig at 2 nmol/kg, sc; type: ADME, organism-based; details: in vivo; outline: as §1
Sus scrofa [12] = assay: Apparent volume of distribution in Gottingen mini pig at 2 nmol/kg, iv; type: ADME, organism-based; details: in vivo; outline: as §1
Sus scrofa [13] = assay: Clearance in Gottingen mini pig at 2 nmol/kg, iv; type: ADME, organism-based; details: in vivo; outline: as §1
Mus musculus [14] = assay: Antihyperglycaemic activity in sc dosed db/db mouse assessed as reduction of blood glucose level up to 48 hrs by glucose oxidase method; type: functional, organism-based
Outline: (§2)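 Male db/db mice (10–12 weeks old, blood glucose above 10 mM), group-housed, fed chow and acidified water ad libitum. Doses of 0.3–100 nmol/kg were given s.c. at 6 mL/kg in 50 mM phosphate with 0.05% Tween 80, pH 8. Tail-tip capillary blood glucose was measured by glucose oxidase at 0, 1, 2, 3, 6, 24 and 48 h. […] Values are mean ± SEM.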

Sus scrofa [15] = assay: Tmax in Gottingen mini pig at 2 nmol/kg, sc; type: ADME, organism-based; details: in vivo; outline: as §1
Mus musculus [16] = assay: Antiobesity activity in sc dosed db/db mouse assessed as reduction of body weight; type: functional, organism-based
Mus musculus [17] = assay: Antihyperglycaemic activity in sc dosed db/db mouse assessed as reduction of blood glucose level by glucose oxidase method; type: functional, organism-based; outline: as §2

Sequence of Albumin (P02768 whole entry): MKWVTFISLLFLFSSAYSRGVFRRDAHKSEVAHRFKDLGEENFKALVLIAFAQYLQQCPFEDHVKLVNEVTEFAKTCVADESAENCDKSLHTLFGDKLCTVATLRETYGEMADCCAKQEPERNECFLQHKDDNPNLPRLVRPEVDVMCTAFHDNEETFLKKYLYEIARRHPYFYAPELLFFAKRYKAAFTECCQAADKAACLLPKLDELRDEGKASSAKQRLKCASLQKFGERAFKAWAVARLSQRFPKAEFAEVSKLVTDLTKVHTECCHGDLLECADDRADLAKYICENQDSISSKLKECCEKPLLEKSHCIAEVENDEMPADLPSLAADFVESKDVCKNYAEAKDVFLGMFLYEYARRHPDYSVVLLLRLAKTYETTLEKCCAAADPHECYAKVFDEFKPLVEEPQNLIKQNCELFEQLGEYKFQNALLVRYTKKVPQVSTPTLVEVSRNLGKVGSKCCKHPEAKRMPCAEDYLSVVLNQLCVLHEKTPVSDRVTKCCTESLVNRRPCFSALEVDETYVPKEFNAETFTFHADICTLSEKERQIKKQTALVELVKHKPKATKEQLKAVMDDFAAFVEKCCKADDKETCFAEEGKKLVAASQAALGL

Question: Which Activity (Albumin) does the source give for CC[C@H](C)[C@H](NC(=O)[C@H](Cc1ccccc1)NC(=O)[C@H](CCC(=O)O)NC(=O)[C@H](CCCCNC(=O)COCCOCCNC(=O)COCCOCCNC(=O)CC[C@H](NC(=O)CCCCCCCCCCCCCCCCC(=O)O)C(=O)O)NC(=O)[C@H](C)NC(=O)[C@H](C)NC(=O)[C@H](CCC(N)=O)NC(=O)CNC(=O)[C@H](CCC(=O)O)NC(=O)[C@H](CC(C)C)NC(=O)[C@H](Cc1ccc(O)cc1)NC(=O)[C@H](CO)NC(=O)[C@H](CO)NC(=O)[C@@H](NC(=O)[C@H](CC(=O)O)NC(=O)[C@H](CO)NC(=O)[C@@H](NC(=O)[C@H](Cc1ccccc1)NC(=O)[C@@H](NC(=O)CNC(=O)[C@H](CCC(=O)O)NC(=O)[C@H](C)NC(=O)[C@@H](N)Cc1c[nH]cn1)[C@@H](C)O)[C@@H](C)O)C(C)C)C(=O)N[C@@H](C)C(=O)N[C@@H](Cc1c[nH]c2ccccc12)C(=O)N[C@@H](CC(C)C)C(=O)N[C@H](C(=O)N[C@@H](CCCNC(=N)N)C(=O)NCC(=O)N[C@@H](CCCNC(=N)N)C(=O)NCC(=O)O)C(C)C here?
Answer: Not Active

Question: Which IC50 [1] does the source give for CC[C@H](C)[C@H](NC(=O)[C@H](Cc1ccccc1)NC(=O)[C@H](CCC(=O)O)NC(=O)[C@H](CCCCN)NC(=O)[C@H](C)NC(=O)[C@H](C)NC(=O)[C@H](CCC(N)=O)NC(=O)[C@H](CCCCNC(=O)COCCOCCNC(=O)COCCOCCNC(=O)CC[C@H](NC(=O)CCCCCCCCCCCCCCCCC(=O)O)C(=O)O)NC(=O)[C@H](CCC(=O)O)NC(=O)[C@H](CC(C)C)NC(=O)[C@H](Cc1ccc(O)cc1)NC(=O)[C@H](CO)NC(=O)[C@H](CO)NC(=O)[C@@H](NC(=O)[C@H](CC(=O)O)NC(=O)[C@H](CO)NC(=O)[C@@H](NC(=O)[C@H](Cc1ccccc1)NC(=O)[C@@H](NC(=O)CNC(=O)[C@H](CCC(=O)O)NC(=O)C(C)(C)NC(=O)[C@@H](N)Cc1c[nH]cn1)[C@@H](C)O)[C@@H](C)O)C(C)C)C(=O)N[C@@H](C)C(=O)N[C@@H](Cc1c[nH]c2ccccc12)C(=O)N[C@@H](CC(C)C)C(=O)N[C@H](C(=O)N[C@@H](CCCCN)C(=O)NCC(=O)N[C@@H](CCCNC(=N)N)C(=O)NCC(=O)O)C(C)C here?
Answer: 17700 pM

Question: And the EC50 [2]?
Answer: 2.7 pM

Question: What about the IC50 [3] of the same molecule?
Answer: 60 pM

Question: Which bioavailability [4] does the source give for CCCCCCCCCCCCCCCC(=O)N[C@@H](CCC(=O)NCCCC[C@H](NC(=O)[C@H](C)NC(=O)[C@H](C)NC(=O)[C@H](CCC(N)=O)NC(=O)CNC(=O)[C@H](CCC(=O)O)NC(=O)[C@H](CC(C)C)NC(=O)[C@H](Cc1ccc(O)cc1)NC(=O)[C@H](CO)NC(=O)[C@H](CO)NC(=O)[C@@H](NC(=O)[C@H](CC(=O)O)NC(=O)[C@H](CO)NC(=O)[C@@H](NC(=O)[C@H](Cc1ccccc1)NC(=O)[C@@H](NC(=O)CNC(=O)[C@H](CCC(=O)O)NC(=O)[C@H](C)NC(=O)[C@@H](N)Cc1cnc[nH]1)[C@@H](C)O)[C@@H](C)O)C(C)C)C(=O)N[C@@H](CCC(=O)O)C(=O)N[C@@H](Cc1ccccc1)C(=O)N[C@H](C(=O)N[C@@H](C)C(=O)N[C@@H](Cc1c[nH]c2ccccc12)C(=O)N[C@@H](CC(C)C)C(=O)N[C@H](C(=O)N[C@@H](CCCNC(=N)N)C(=O)NCC(=O)N[C@@H](CCCNC(=N)N)C(=O)NCC(=O)O)C(C)C)[C@@H](C)CC)C(=O)O [LIRAGLUTIDE] here?
Answer: 66%

Question: And the MRT [5]?
Answer: 23 h

Question: What about the clearance [6] of the same molecule?
Answer: 3.8 mL/h/kg

Question: What about the half-life [7] of the same molecule?
Answer: 12.4 h

Question: And the Vd [8]?
Answer: 0.0674 L/kg

Question: Which IC50 [1] does the source give for CC[C@H](C)[C@H](NC(=O)[C@H](Cc1ccccc1)NC(=O)[C@H](CCC(=O)O)NC(=O)[C@H](CCCCNC(=O)CCCCCCCCCCCCCCCCC(=O)O)NC(=O)[C@H](C)NC(=O)[C@H](C)NC(=O)[C@H](CCC(N)=O)NC(=O)CNC(=O)[C@H](CCC(=O)O)NC(=O)[C@H](CC(C)C)NC(=O)[C@H](Cc1ccc(O)cc1)NC(=O)[C@H](CO)NC(=O)[C@H](CO)NC(=O)[C@@H](NC(=O)[C@H](CC(=O)O)NC(=O)[C@H](CO)NC(=O)[C@@H](NC(=O)[C@H](Cc1ccccc1)NC(=O)[C@@H](NC(=O)CNC(=O)[C@H](CCC(=O)O)NC(=O)C(C)(C)NC(=O)[C@@H](N)Cc1c[nH]cn1)[C@@H](C)O)[C@@H](C)O)C(C)C)C(=O)N[C@@H](C)C(=O)N[C@@H](Cc1c[nH]c2ccccc12)C(=O)N[C@@H](CC(C)C)C(=O)N[C@H](C(=O)N[C@@H](CCCNC(=N)N)C(=O)NCC(=O)N[C@@H](CCCNC(=N)N)C(=O)NCC(=O)O)C(C)C here?
Answer: 27000 pM

Question: And the EC50 [2]?
Answer: 269 pM

Question: What about the IC50 [3] of the same molecule?
Answer: 1860 pM

Question: What does the source list for CC[C@H](C)[C@H](NC(=O)[C@H](Cc1ccccc1)NC(=O)[C@H](CCC(=O)O)NC(=O)[C@H](CCCCNC(=O)COCCOCCNC(=O)COCCOCCNC(=O)CC[C@H](NC(=O)CCCCCCCCCCCCCCC(=O)O)C(=O)O)NC(=O)[C@H](C)NC(=O)[C@H](C)NC(=O)[C@H](CCC(N)=O)NC(=O)CNC(=O)[C@H](CCC(=O)O)NC(=O)[C@H](CC(C)C)NC(=O)[C@H](Cc1ccc(O)cc1)NC(=O)[C@H](CO)NC(=O)[C@H](CO)NC(=O)[C@@H](NC(=O)[C@H](CC(=O)O)NC(=O)[C@H](CO)NC(=O)[C@@H](NC(=O)[C@H](Cc1ccccc1)NC(=O)[C@@H](NC(=O)CNC(=O)[C@H](CCC(=O)O)NC(=O)C(C)(C)NC(=O)[C@@H](N)Cc1c[nH]cn1)[C@@H](C)O)[C@@H](C)O)C(C)C)C(=O)N[C@@H](C)C(=O)N[C@@H](Cc1c[nH]c2ccccc12)C(=O)N[C@@H](CC(C)C)C(=O)N[C@H](C(=O)N[C@@H](CCCNC(=N)N)C(=O)NCC(=O)N[C@@H](CCCNC(=N)N)C(=O)NCC(=O)O)C(C)C?
Answer: IC50 [1]: 20500 pM; EC50 [2]: 8.6 pM; IC50 [3]: 940 pM

Question: For SEMAGLUTIDE [listing 1 of 2 here], which t1/2 (Homo sapiens) is on record?
Answer: 165 h

Question: What about the t1/2 (Sus scrofa [9]) of the same molecule?
Answer: 46.1 h

Question: What about the MRT (Sus scrofa [10]) of the same molecule?
Answer: 63.6 h

Question: And the F (Sus scrofa [11])?
Answer: 94%

Question: What about the Vz (Sus scrofa [12]) of the same molecule?
Answer: 0.1019 L/kg

Question: What about the CL (Sus scrofa [13]) of the same molecule?
Answer: 1.6 mL/h/kg

Question: And the EC50 (Mus musculus [14])?
Answer: < 2 nmol/kg

Question: What about the Tmax (Sus scrofa [15]) of the same molecule?
Answer: 12 h

Question: What does the source list for SEMAGLUTIDE [listing 2 of 2 here]?
Answer: Activity (Mus musculus [16]): Dose-dependent effect; Activity (Mus musculus [17]): Dose-dependent effect
